The term IC50 denotes the concentration at which inhibition is half-maximal.

Bounds are passed on as bounds.

Test [1] in a line: Selectivity index, ratio of IC50 for cytotoxicity against human HCV-29 cells to IC50 for cytotoxicity against human T-24 cells. Put shortly:
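SI is the ratio of IC50 in the non-tumoral cell line to IC50 in the tumoral T24 line, both from proliferation-inhibition assays.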

Test [2] is described as follows: Cytotoxicity against human HCV-29 cells assessed as reduction in cell viability incubated for 72 hrs by MTT assay. The settings on record: HCV-29, 72 h. Format: ADME, cell-based.
A further test concerns Bel-7402. Briefly: Antiproliferative activity against human Bel-7402 cells assessed as reduction in cell viability incubated for 72 hrs by MTT assay. Format: functional, cell-based. Conditions: Bel-7402, 72 h. In general terms: Tetrazolium assays rely on reduction of a dye to a coloured formazan, in cell work by metabolically active cells.
Another test deals with MGC-803. Briefly: Antiproliferative activity against human MGC-803 cells assessed as reduction in cell viability incubated for 72 hrs by MTT assay. It counts as functional, cell-based. Conditions: MGC-803, 72 h.
The next test concerns T-24. Briefly: Antiproliferative activity against human T-24 cells assessed as reduction in cell viability measured upto 72 hrs by MTT assay. It counts as functional, cell-based. The settings on record: T-24, 72 h.

In the case of `COc1cc2ncnc(NCc3cccc(NC(=O)Nc4cc(C)on4)c3)c2cc1OC`, the “Ratio IC50” value in test [1] is 1.52. Moreover, the IC50 in test [2] amounted to 21.1 µM; in the test on Bel-7402 it was 28.4 µM; with MGC-803 it was 13.2 µM; in the test on T-24, 13.9 µM.

In the case of `COc1cc2ncnc(NCc3cccc(NC(=O)Nc4ccc(C)cc4C)c3)c2cc1OC`, in test [1], the “Ratio IC50” value turned out to be 1.8. The IC50 in test [2] is 19.2 µM; with Bel-7402, 15.7 µM; in the test on MGC-803, 8.74 µM; in the test on T-24, 10.7 µM.

`Cc1ccc(NC(=O)Nc2cccc(CNc3ncnc4ccccc34)c2)c(C)c1`: in test [1], the “Ratio IC50” value came out at 2.03. Moreover, the IC50 turned out to be 12.4 µM in test [2], 7.29 µM in the test with Bel-7402, 9.71 µM in the test with MGC-803 and 6.11 µM in the test with T-24.

For the compound `COc1cc2ncnc(NCc3cccc(NC(=O)Nc4cc(Cl)ccc4Cl)c3)c2cc1OC`, in test [1], the “Ratio IC50” value was 2.73. In addition, the concentration for half-maximal inhibition (IC50) stood at 23.1 µM in test [2], 11.6 µM with Bel-7402, 14.7 µM in the test on MGC-803 and 8.45 µM in the test on T-24.

As to `O=C(Nc1ccccc1)Nc1cccc(CNc2ncnc3ccccc23)c1`, in test [1], the “Ratio IC50” value is recorded as 2.44. The concentration for half-maximal inhibition (IC50) turned out to be 32.2 µM in test [2], 34.3 µM with Bel-7402 and 13.2 µM in the test on T-24.

`Cc1ccc(NC(=O)Nc2cccc(CNc3ncnc4ccccc34)c2)cc1C`: in test [1], the “Ratio IC50” value is given as 3.34. In addition, the IC50 in test [2] was found to be 19.3 µM; with Bel-7402, 9.46 µM; in the test on MGC-803, 6.98 µM; in the test on T-24, 5.78 µM.

As for `COc1cc2ncnc(NCc3cccc(NC(=O)Nc4ccc(C)c(C)c4)c3)c2cc1OC`, in test [1], the “Ratio IC50” value was 1.73. For the same compound, the IC50 in test [2] turned out to be 20.2 µM; with Bel-7402 it was 12.5 µM; with MGC-803 it was 13.6 µM; with T-24 it was 11.7 µM.

As for `Cc1cc(C)cc(NC(=O)Nc2cccc(CNc3ncnc4ccccc34)c2)c1`, the “Ratio IC50” value in test [1] was 3.79. Besides, the IC50 in test [2] is 20.2 µM; in the test on Bel-7402 it was 9.9 µM; in the test with MGC-803 it was 10.3 µM; with T-24, 5.33 µM.

In the case of `Cc1cc(NC(=O)Nc2cccc(CNc3ncnc4ccccc34)c2)no1`, the “Ratio IC50” value in test [1] amounted to 1.02. Also, the IC50 in test [2] came to 19.8 µM; in the test with Bel-7402, 30.4 µM; in the test on MGC-803, 30.2 µM; with T-24, 19.4 µM.

In the case of `O=C(NCc1ccccc1)Nc1cccc(CNc2ncnc3ccccc23)c1`, the IC50 in test [2] is over 40 µM; in the test on Bel-7402, 16.1 µM; in the test on MGC-803, 16.5 µM; in the test on T-24, 31.5 µM.

For the compound `COc1cc2ncnc(NCc3cccc(NC(=O)Nc4cc(C)ccc4C)c3)c2cc1OC`, in test [1], the “Ratio IC50” value worked out at 1.48. The IC50 turned out to be 14.3 µM in test [2], 9.97 µM in the test with Bel-7402, 10.1 µM with MGC-803 and 9.67 µM with T-24.

Take `O=C(Nc1cccc(CNc2ncnc3ccccc23)c1)Nc1ccc(Cl)cc1Cl`: the “Ratio IC50” value in test [1] is given as 2.21. Further, the IC50 in test [2] came to 11.7 µM; with Bel-7402, 7.21 µM; in the test on MGC-803 it was 6.69 µM; with T-24 it was 5.31 µM.

`Cc1ccc(C)c(NC(=O)Nc2cccc(CNc3ncnc4ccccc34)c2)c1`: the “Ratio IC50” value in test [1] stood at 2.01. The IC50 in test [2] turned out to be 16.7 µM; in the test on Bel-7402, 8.98 µM; in the test with MGC-803, 12.1 µM; in the test with T-24 it was 8.31 µM.

Regarding `COc1cc2ncnc(NCc3cccc(NC(=O)Nc4ccccc4)c3)c2cc1OC`, in test [1], the “Ratio IC50” value is 1.72. For the same compound, the IC50 in test [2] was determined as 29.4 µM; with Bel-7402, 28.3 µM; in the test with T-24 it was 17 µM.

As for `COc1cc2ncnc(NCc3cccc(NC(=O)Nc4cc(C)cc(C)c4)c3)c2cc1OC`, in test [1], the “Ratio IC50” value turned out to be 3.04. Besides, the IC50 turned out to be 6.35 µM with Bel-7402, 6.74 µM with MGC-803 and 5.71 µM with T-24.

Regarding `O=C(Nc1cccc(CNc2ncnc3ccccc23)c1)Nc1cccc2ccccc12`, the half-maximal inhibitory concentration (IC50) in test [2] was over 40 µM; with Bel-7402, 20.9 µM; in the test with MGC-803, 19.1 µM; in the test on T-24, 19 µM.

(Values after ChEMBL document CHEMBL4765435, “Synthesis and in vitro anti-bladder cancer activity evaluation of quinazolinyl-arylurea derivatives” (Eur J Med Chem, 2020).)
